Compound activity: PubChem BioAssay, The Scripps Research Institute Molecular Screening Center
LEDGF integ inh = blockers of LEDGF/p75-dependent integrase strand transfer – biochemical, TR-FRET, high throughput, primary screen; inhibition, % at 3.7 µM; HIV-1 integrase (with human LEDGF/p75); TR-FRET IN-LEDGF/p75 DNA integration, Eu/Cy5; AID 743269, 2014; actives 0.64% (n = 370,000);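 active = inhibition above the screen-wide mean plus 3 SD, cut at about 13% in these data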;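 note: signal is the Cy5 over europium emission ratio at 671 and 618 nm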
HTRA1 inh = HTRA1 serine protease inhibitors, primary screen, biochemical, fluorescence polarization, HTS; actives 0.5% (n = 340,000); Q92743; inhibition, % at 5.96 µM; recombinant HTRA1, FP-rhodamine activity-based probe; in the data active = inhibition above about 36%
ABHD4 inh = ABHD4 inhibitors, primary screen, biochemical, fluorescence polarization, mouse; actives 0.54% (n = 370,000); (Lyso)-N-acylphosphatidylethanolamine lipase (Mus musculus), Q8VD66; purified mABHD4, FP-Rh probe fluorescence polarization; inhibition, % at 8.92 µM;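 active = inhibition exceeding the mean over every tested compound plus 3 SD, cut at about 30% in these data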
Target sequence (Q8VD66 whole entry, looked up): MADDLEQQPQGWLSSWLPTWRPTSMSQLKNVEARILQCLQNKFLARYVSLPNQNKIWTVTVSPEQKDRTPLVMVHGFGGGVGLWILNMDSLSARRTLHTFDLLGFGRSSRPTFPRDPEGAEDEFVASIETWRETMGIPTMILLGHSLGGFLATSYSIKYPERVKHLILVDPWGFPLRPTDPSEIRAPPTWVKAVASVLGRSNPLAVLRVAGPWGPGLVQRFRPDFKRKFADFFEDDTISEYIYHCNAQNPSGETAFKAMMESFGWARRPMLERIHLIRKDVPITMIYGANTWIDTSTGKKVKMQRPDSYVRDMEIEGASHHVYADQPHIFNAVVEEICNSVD
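Test system: mABHD4 protein | Buffer or medium: HEPES pH 7.0 buffer, 150 mM NaCl, 0.01% Pluronic F-127 | Probe or stimulus: FP-Rh fluorescent activity-based probe, added after compound pre-incubation | Timing: Pre-incubation 45 min, probe exposure 60 min, at 25 °C | Technique: Fluorescence polarization, excitation 525 nm, emission 598 nm, BODIPY TMR filters | Repeats: Single well per compound (singlicate)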
PRMT1 inh = PRMT1 methyltransferase inhibitors, primary screen, biochemical, fluorescence polarization; Protein arginine N-methyltransferase 1 (Homo sapiens), Q99873; recombinant PRMT1, activity-based probe fluorescence polarization; inhibition, % at 2.79 µM; actives 1.3% (n = 370,000);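 active = inhibition above about 21% made by adding two undisclosed values, limit read from the data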
rCAG RNA binder = binders of r(CAG) RNA repeats, primary screen, biochemical, fluorescence. r(CAG) RNA repeat, TO-PRO-1 dye displacement fluorescence. inhibition, % at 3 µM. actives 1.3% (n = 370,000). AID 651821, 2012;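 active = inhibition above the plate cutoff, the mean of all test compounds on that plate plus 3 SD, cut at about 35% in these data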;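 note: higher means more dye released from RNA so lower well fluorescence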
DAGLB inhibitor = DAGLB lipase inhibitors, primary screen, biochemical, fluorescence, HTS; Diacylglycerol lipase-beta (Homo sapiens), Q8NCG7; actives 0.059% (n = 340,000); HEK293T DAGLB membrane lysate, EnzChek fluorogenic substrate; inhibition, % at 5.17 µM; in the data active = inhibition above about 34%
rCAG binder conf = small molecules binding CAG repeat RNA – biochemical, fluorescence, confirmation; shares compounds with rCAG RNA binder; r(CAG) RNA repeat, TO-PRO-1 dye displacement fluorescence; inhibition, % at 3 µM; actives 70% (n = 4,300); AID 652065, 2013;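 active = inhibition above a per-plate cutoff, the mean inhibition of sample wells plus 3 SD, cut at about 35% in these data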;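 note: loss of TO-PRO-1 fluorescence as compound displaces dye from 1x1 AA loop RNA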
dCAG dye counter = displacement of TO-PRO-1 from CAG DNA duplex, counter-screen for rCAG RNA repeat binder project, biochemical, fluorescence, TO-PRO-1 dye, d(CAG) DNA oligo | shares compounds with rCAG RNA binder | d(CAG) DNA oligo TO-PRO-1 dye displacement | inhibition, % at 3 µM | actives 94% (n = 4,300) | AID 652068, 2013;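 active = inhibition above its plate's cutoff, the mean test-well inhibition plus 3 SD, cut at about 4.8% in these data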;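 note: hits displace the dye from DNA and so lower well fluorescence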
Hits are given with their value. The list is not random: actives were taken first. Their share in the collection is about 3.2%.

For COCC(C)n1c(C)cc(C(=O)CN2c3cccc4cccc(c34)S2(=O)=O)c1C (stereo unspecified) the results were LEDGF integ inh inactive, HTRA1 inh inactive, ABHD4 inh inactive, PRMT1 inh inactive, rCAG RNA binder inactive and DAGLB inhibitor inactive.
COc1ccc(Sc2ccccc2CN(C)C)cc1OC was read as LEDGF integ inh inactive, HTRA1 inh inactive, ABHD4 inh inactive, PRMT1 inh inactive, rCAG RNA binder inactive and DAGLB inhibitor inactive.
`COCCN(CCOC)C(=O)C1CCCN(S(=O)(=O)c2ccc(NC(=O)OC)cc2)C1` (stereo unspecified) gave LEDGF integ inh inactive, HTRA1 inh inactive, ABHD4 inh inactive, PRMT1 inh inactive, rCAG RNA binder inactive and DAGLB inhibitor inactive.
Cc1cc(-c2n[nH]c(=S)n2N=Cc2ccc(OCc3ccccc3)cc2)n[nH]1 was read as LEDGF integ inh inactive, ABHD4 inh inactive, PRMT1 inh inactive, rCAG RNA binder 34.7, rCAG binder conf 39.8 and dCAG dye counter 9.8.
`CN(C)S(=O)(=O)c1ccc(S(=O)(=O)Nc2ccc3c(c2)oc2ccccc23)cc1` gave LEDGF integ inh inactive, HTRA1 inh inactive, ABHD4 inh inactive, PRMT1 inh inactive, rCAG RNA binder 49, DAGLB inhibitor inactive, rCAG binder conf 57 and dCAG dye counter 19.
For Cc1snc(S(=O)(=O)/C(C#N)=N/Nc2ccc(C(F)(F)F)cc2)c1C#N the results were LEDGF integ inh inactive, HTRA1 inh inactive, ABHD4 inh inactive, PRMT1 inh inactive, rCAG RNA binder 68, DAGLB inhibitor inactive, rCAG binder conf 78 and dCAG dye counter 35.
`C/C(CC(=O)Nc1ccc2c(c1)OCCO2)=N\NC(=O)c1ccccc1Cl` gave LEDGF integ inh inactive, HTRA1 inh inactive, ABHD4 inh inactive, PRMT1 inh inactive, rCAG RNA binder inactive and DAGLB inhibitor inactive.
CC(C)(C)NC(=O)C(c1ccccc1)N(C(=O)C1CSC(=O)C1)c1ccccc1 (stereo unspecified) was read as LEDGF integ inh inactive, HTRA1 inh inactive, ABHD4 inh inactive, PRMT1 inh inactive, rCAG RNA binder inactive and DAGLB inhibitor inactive.
`Cc1cc(-n2c(C)cc(C(=O)CSc3[nH]c(=O)cc(C(F)(F)F)c3C#N)c2C)no1` gave LEDGF integ inh inactive, HTRA1 inh inactive, ABHD4 inh inactive, PRMT1 inh inactive, rCAG RNA binder 42, DAGLB inhibitor inactive, rCAG binder conf 38 and dCAG dye counter 9.1.
Screening COCc1cc(C2C(C(=O)c3ccco3)=C(O)C(=O)N2CCOCCO)ccc1O (stereo unspecified) returned LEDGF integ inh inactive, HTRA1 inh inactive, ABHD4 inh inactive, PRMT1 inh inactive, rCAG RNA binder inactive and DAGLB inhibitor inactive.
Screening COc1cc([N+](=O)[O-])ccc1NC(=S)NNC(=O)c1ccc2c(c1)OCO2 returned LEDGF integ inh inactive, HTRA1 inh inactive, ABHD4 inh inactive, PRMT1 inh inactive, rCAG RNA binder 64.3, DAGLB inhibitor inactive, rCAG binder conf 57.5 and dCAG dye counter 15.6.
COc1ccccc1NC(=O)C(=O)NNS(=O)(=O)c1ccc2ccccc2c1 was read as LEDGF integ inh inactive, HTRA1 inh inactive, ABHD4 inh inactive, PRMT1 inh inactive, rCAG RNA binder 38, DAGLB inhibitor inactive, rCAG binder conf inactive and dCAG dye counter 6.1.
For O=C(c1cc2nc(-c3ccco3)cc(C(F)(F)F)n2n1)N1CCCCCC1 the results were LEDGF integ inh inactive, HTRA1 inh inactive, ABHD4 inh inactive, PRMT1 inh inactive, rCAG RNA binder inactive and DAGLB inhibitor inactive.
Screening COc1cc(/C=C(/C#N)c2ccc(F)cc2)ccc1OCc1ccc(C(=O)O)o1 returned LEDGF integ inh inactive, HTRA1 inh inactive, ABHD4 inh inactive, PRMT1 inh inactive, rCAG RNA binder 52, DAGLB inhibitor inactive, rCAG binder conf 46 and dCAG dye counter 10.
Screening O=C(O)[C@H](Cc1ccccc1)N1C(=O)c2c(Cl)c(Cl)c(Cl)c(Cl)c2C1=O returned LEDGF integ inh inactive, HTRA1 inh inactive, ABHD4 inh inactive, PRMT1 inh inactive, rCAG RNA binder 50, DAGLB inhibitor inactive, rCAG binder conf 63 and dCAG dye counter 28.
`Cc1c(C#N)c(N=CN(C)C)c(C(=O)c2ccccc2)n1-c1ccccc1` gave LEDGF integ inh inactive, HTRA1 inh inactive, ABHD4 inh inactive, PRMT1 inh inactive, rCAG RNA binder inactive and DAGLB inhibitor inactive.
O=C1CCCC(=O)N1c1ccc(O)cc1 was read as LEDGF integ inh inactive, HTRA1 inh inactive, ABHD4 inh inactive, PRMT1 inh inactive, rCAG RNA binder inactive and DAGLB inhibitor inactive.
`O=C(CSc1ccsc1[N+](=O)[O-])Nc1cccc(F)c1` gave LEDGF integ inh inactive, HTRA1 inh inactive, ABHD4 inh inactive, PRMT1 inh inactive, rCAG RNA binder 35, DAGLB inhibitor inactive, rCAG binder conf inactive and dCAG dye counter 12.
Screening N#Cc1cccc(NC(=O)CSc2sc3c(O)cc(=O)[nH]c3c2C#N)c1 returned LEDGF integ inh inactive, HTRA1 inh inactive, ABHD4 inh inactive, PRMT1 inh inactive, rCAG RNA binder 47, DAGLB inhibitor inactive, rCAG binder conf inactive and dCAG dye counter 7.3.
O=C(Nc1cc(S(=O)(=O)N2CCCCC2)ccc1O)c1ccccc1NS(=O)(=O)c1ccc(F)c(F)c1 was read as LEDGF integ inh inactive, HTRA1 inh inactive, ABHD4 inh inactive, PRMT1 inh inactive, rCAG RNA binder 85, DAGLB inhibitor inactive, rCAG binder conf 88 and dCAG dye counter 64.
`COc1cc(SC)ccc1C(=O)NCCCn1ccnc1` gave LEDGF integ inh inactive, HTRA1 inh inactive, ABHD4 inh inactive, PRMT1 inh inactive, rCAG RNA binder inactive and DAGLB inhibitor inactive.
